Laboratory results published in ChEMBL document CHEMBL5370613, “Phenyl dialkynylcarbinols, a Bioinspired Series of Synthetic Antitumor Acetylenic Lipids” (J Med Chem, 2023).
Active and inactive are the calls of the source. No cut-off for these calls is given here.

Assays:
U2OS [1] = experiment: Induction of apoptosis in human U2OS cells assessed as PARP-1 cleavage at 1 uM incubated for 12 hrs in presence of z-VAD-fmk by immunoblot analysis; assay type: functional, cell-based
In short: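 U2OS cells were pre-incubated 1 h with z-VAD-fmk at 50 μM, then treated 12 h with 1 μM in complete medium. Whole-cell extracts were made in SDS lysis buffer (120 mM Tris-HCl pH 6.8, 20% glycerol, 4% SDS). Caspase-dependent PARP-1 cleavage fragment was detected by immunoblot with HRP secondaries and chemiluminescence.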

U2OS [2] = experiment: Cytotoxicity against human U2OS cells with HSD17B11 knockout complemented with HSD17B13-GFP assessed as cell viability at 1 uM incubated for 72 hrs by SRB assay relative to control; assay type: functional; details: read-out: Activity
In short: (§1)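 U2OS HSD17B11-KO cells stably complemented with GFP, HSD17B11-GFP or HSD17B13-GFP, exposed to 1 μM compound for 72 h in complete medium; viability read by SRB assay, in three independent experiments.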

U2OS [3] = experiment: Cytotoxicity against human U2OS cells with HSD17B11 knockout complemented with HSD17B11-GFP assessed as cell viability at 1 uM incubated for 72 hrs by SRB assay relative to control; assay type: functional; details: read-out: Activity; in short: as §1
[4] = Toxicity in Balb/c mouse assessed as organ damage at 10 mg/kg, iv administered 3 times per week and measured on day 15; assay type: organism-based; details: in vivo, 360 h, time 15 day
In short: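 Female adult Balb/c mice, 6 per group, received IV injections 3 times weekly for 3 weeks at 2, 5 or 10 mg/kg. Dosing solutions were 0.4, 1 and 2 mg/mL in saline with 10% Cremophor, given at 5 mL/kg, with IP substitution when IV was impossible. Mice were weighed thrice weekly and observed daily, with necropsy at endpoint.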

C#C[C@H](O)C#Cc1ccc(CCCCCCCC)cc1
Activity (U2OS [1]): inactive
viability at 1 µM (U2OS [2]): 0%
viability at 1 µM (U2OS [3]): 0%
Activity [4]: Non-Toxic
